In brackets after ≈: the same amount, converted by molar mass.
Columns and labels:
Type in all cases: functional
Enterococcus faecalis [1] = assay: Antibacterial activity against Enterococcus faecalis isolate 5744
Enterococcus faecalis [2] = assay: Antibacterial activity against Enterococcus faecalis isolate 5743
Enterococcus faecalis [3] = assay: Antibacterial activity against Enterococcus faecalis isolate 5742
Enterococcus faecium [4] = assay: Antibacterial activity against Enterococcus faecium isolate 2547
Summary of the method: (§1)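 MICs by broth microdilution in cation-adjusted Mueller-Hinton broth, following CLSI guidelines. Test isolates were clinical VRE (E. faecium), MRSA and VRSA recovered from patient sites or from nephrostomy tube biofilm. Biofilm isolates were obtained by PBS lumen washes of tube segments, dilution in Butterfield buffer and plating on selective and blood agars at 35°C for 24 to 48 h.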

Enterococcus faecium [5] = assay: Antibacterial activity against Enterococcus faecium isolate 5749
Enterococcus faecium [6] = assay: Antibacterial activity against Enterococcus faecium isolate 5750
Enterococcus faecium [7] = assay: Antibacterial activity against Enterococcus faecium isolate 5751
Enterococcus faecium [8] = assay: Antibacterial activity against Enterococcus faecium isolate 5752; summary of the method: as §1
Enterococcus faecium [9] = assay: Antibacterial activity against Enterococcus faecium isolate 5753
Enterococcus faecalis [10] = assay: Antibacterial activity against Enterococcus faecalis isolate 5745
Enterococcus faecalis [11] = assay: Antibacterial activity against Enterococcus faecalis isolate 5746
Staphylococcus aureus [12] = assay: Antibacterial activity against vancomycin-resistant Staphylococcus aureus isolate 595; summary of the method: as §1
Staphylococcus aureus [13] = assay: Antibacterial activity against methicillin-resistant Staphylococcus aureus isolate 5737; summary of the method: as §1
Staphylococcus aureus [14] = assay: Antibacterial activity against methicillin-resistant Staphylococcus aureus isolate 5739; summary of the method: as §1
Staphylococcus aureus [15] = assay: Antibacterial activity against methicillin-resistant Staphylococcus aureus isolate 2513; summary of the method: as §1
Staphylococcus aureus [16] = assay: Antibacterial activity against methicillin-resistant Staphylococcus aureus isolate 2530; summary of the method: as §1
Staphylococcus aureus [17] = assay: Antibacterial activity against vancomycin-resistant Staphylococcus aureus isolate 2514; summary of the method: as §1
Staphylococcus aureus [18] = assay: Antibacterial activity against methicillin-resistant Staphylococcus aureus isolate 5735; summary of the method: as §1
Staphylococcus aureus [19] = assay: Antibacterial activity against methicillin-resistant Staphylococcus aureus isolate 5736; summary of the method: as §1
Staphylococcus aureus [20] = assay: Antibacterial activity against methicillin-resistant Staphylococcus aureus isolate 5733; summary of the method: as §1
Staphylococcus aureus [21] = assay: Antibacterial activity against vancomycin-resistant Staphylococcus aureus isolate 5734; summary of the method: as §1

Molecule	MIC (Enterococcus faecalis [1]) [µg/mL]	MIC (Enterococcus faecalis [2]) [µg/mL]	MIC (Enterococcus faecalis [3]) [µg/mL]	MIC (Enterococcus faecium [4]) [µg/mL]	MIC (Enterococcus faecium [5]) [µg/mL]	MIC (Enterococcus faecium [6]) [µg/mL]	MIC (Enterococcus faecium [7]) [µg/mL]	MIC (Enterococcus faecium [8]) [µg/mL]	MIC (Enterococcus faecium [9]) [µg/mL]	MIC (Enterococcus faecalis [10]) [µg/mL]	MIC (Enterococcus faecalis [11]) [µg/mL]	MIC (Staphylococcus aureus [12]) [µg/mL]	MIC (Staphylococcus aureus [13]) [µg/mL]	MIC (Staphylococcus aureus [14]) [µg/mL]	MIC (Staphylococcus aureus [15]) [µg/mL]	MIC (Staphylococcus aureus [16]) [µg/mL]	MIC (Staphylococcus aureus [17]) [µg/mL]	MIC (Staphylococcus aureus [18]) [µg/mL]	MIC (Staphylococcus aureus [19]) [µg/mL]	MIC (Staphylococcus aureus [20]) [µg/mL]	also measured
O=C(N[C@H](CO)[C@H](O)c1ccc([N+](=O)[O-])cc1)C(Cl)Cl [CHLORAMPHENICOL]	16 (≈ 49.5 µM)	8 (≈ 24.8 µM)	8 (≈ 24.8 µM)	8 (≈ 24.8 µM)	4 (≈ 12.4 µM)	8 (≈ 24.8 µM)	≤ 2	8 (≈ 24.8 µM)	4 (≈ 12.4 µM)	8 (≈ 24.8 µM)	16 (≈ 49.5 µM)										
CCC[C@@H]1C[C@@H](C(=O)N[C@@H]([C@H]2O[C@H](SC)[C@H](O)[C@@H](O)[C@H]2O)[C@H](C)Cl)N(C)C1 [CLINDAMYCIN]												> 8	≤ 0.12	≤ 0.12	> 8	≤ 0.12	> 8	> 8	> 8	> 8	MIC (Staphylococcus aureus [21]): > 8 µg/mL
C[C@H]1c2cccc(O)c2C(=O)C2=C(O)[C@]3(O)C(=O)C(C(N)=O)=C(O)[C@@H](N(C)C)[C@@H]3[C@@H](O)[C@@H]21.O [DOXYCYCLINE]	8	4	4	16	8	16	16	16	8	4	≤ 0.25	4	0.5	≤ 0.25	≤ 0.25	≤ 0.25	4	4	4	4	MIC (Staphylococcus aureus [21]): 8 µg/mL
CC[C@H]1OC(=O)[C@H](C)[C@@H](O[C@H]2C[C@@](C)(OC)[C@@H](O)[C@H](C)O2)[C@H](C)[C@@H](O[C@@H]2O[C@H](C)C[C@H](N(C)C)[C@H]2O)[C@](C)(O)C[C@@H](C)C(=O)[C@H](C)[C@@H](O)[C@]1(C)O [ERYTHROMYCIN]	> 8	> 8	> 8	> 8	> 8	> 8	> 8	> 8	> 8	> 8	> 8	> 8	> 8	> 8	> 8	> 8	> 8	> 8	> 8	> 8	MIC (Staphylococcus aureus [21]): > 8 µg/mL
C[C@H]1COc2c(N3CCN(C)CC3)c(F)cc3c(=O)c(C(=O)O)cn1c23.C[C@H]1COc2c(N3CCN(C)CC3)c(F)cc3c(=O)c(C(=O)O)cn1c23.O [LEVOFLOXACIN]												16	16	16	16	16	16	16	16	16	MIC (Staphylococcus aureus [21]): 16 µg/mL
CN(C)c1ccc(O)c2c1C[C@H]1C[C@H]3[C@H](N(C)C)C(O)=C(C(N)=O)C(=O)[C@@]3(O)C(O)=C1C2=O [MINOCYCLINE]	16 (≈ 35 µM)	8 (≈ 17.5 µM)	8 (≈ 17.5 µM)	32 (≈ 69.9 µM)	16 (≈ 35 µM)	32 (≈ 69.9 µM)	16 (≈ 35 µM)	32 (≈ 69.9 µM)	16 (≈ 35 µM)	8 (≈ 17.5 µM)	0.12 (≈ 0.262 µM)										
Cc1onc(-c2ccccc2)c1C(=O)N[C@@H]1C(=O)N2[C@@H]1SC(C)(C)[C@@H]2C(=O)O [OXACILLIN]												> 16	> 16	> 16	> 16	> 16	> 16	> 16	> 16	> 16	MIC (Staphylococcus aureus [21]): > 16 µg/mL
CC1(C)S[C@@H]2[C@H](NC(=O)Cc3ccccc3)C(=O)N2[C@H]1C(=O)O [PENICILLIN G]	2 (≈ 5.98 µM)	2 (≈ 5.98 µM)	2 (≈ 5.98 µM)	128 (≈ 383 µM)	128 (≈ 383 µM)	256 (≈ 766 µM)	256 (≈ 766 µM)	128 (≈ 383 µM)	256 (≈ 766 µM)	2 (≈ 5.98 µM)	2 (≈ 5.98 µM)										
CO[C@H]1/C=C/O[C@@]2(C)Oc3c(C)c(O)c4c(O)c(c(/C=N/N5CCN(C)CC5)c(O)c4c3C2=O)NC(=O)/C(C)=C\C=C\[C@H](C)[C@H](O)[C@@H](C)[C@@H](O)[C@@H](C)[C@H](OC(C)=O)[C@@H]1C [RIFAMPIN]	0.5 (≈ 0.608 µM)	1 (≈ 1.22 µM)	1 (≈ 1.22 µM)	> 4	> 4	4 (≈ 4.86 µM)	> 4	> 4	> 4	1 (≈ 1.22 µM)	2 (≈ 2.43 µM)										
CN(C)[C@@H]1C(O)=C(C(N)=O)C(=O)[C@@]2(O)C(O)=C3C(=O)c4c(O)cccc4[C@@](C)(O)[C@H]3C[C@@H]12 [TETRACYCLINE]	> 16	> 16	> 16	> 16	> 16	> 16	> 16	> 16	> 16	> 16	≤ 0.5	> 16	≤ 0.5	≤ 0.5	≤ 0.5	≤ 0.5	> 16	8 (≈ 18 µM)	8 (≈ 18 µM)	8 (≈ 18 µM)	MIC (Staphylococcus aureus [21]): 16 µg/mL (≈ 36 µM)
CN[C@H](CC(C)C)C(=O)N[C@H]1C(=O)N[C@@H](CC(N)=O)C(=O)N[C@H]2C(=O)N[C@H]3C(=O)N[C@H](C(=O)N[C@H](C(=O)O)c4cc(O)cc(O)c4-c4cc3ccc4O)[C@H](O)c3ccc(c(Cl)c3)Oc3cc2cc(c3O[C@@H]2O[C@H](CO)[C@@H](O)[C@H](O)[C@H]2O[C@H]2C[C@](C)(N)[C@H](O)[C@H](C)O2)Oc2ccc(cc2Cl)[C@H]1O [VANCOMYCIN]	2 (≈ 1.38 µM)	2 (≈ 1.38 µM)	2 (≈ 1.38 µM)			256 (≈ 177 µM)	256 (≈ 177 µM)		256 (≈ 177 µM)	2 (≈ 1.38 µM)	2 (≈ 1.38 µM)	64 (≈ 44.2 µM)					32 (≈ 22.1 µM)				
GENTAMICIN												32	> 64	> 64	< 4	< 4	64	16	> 64	> 64	MIC (Staphylococcus aureus [21]): > 64 µg/mL

From ChEMBL document CHEMBL1142154, “High-level vancomycin-resistant Staphylococcus aureus isolates associated with a polymicrobial biofilm” (2007)
